For assay [1], the target named is 5-hydroxytryptamine receptor 2A (Rattus norvegicus, UniProt P14842). Description: Displacement of [3H]ketanserin from 5HT2A in Sprague-Dawley rat brain cortex by liquid scintillation counting. Particulars: read-out: Ki. The method in brief:
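Frontal cortex of male Sprague–Dawley rats (180–220 g), in 50 mM Tris-HCl, 0.5 mM EDTA, 10 mM MgCl2, pH 7.4, plus 0.1% ascorbate and pargyline. Triplicate 2.0 mL assays: 5-HT2A with 5 mg tissue and 0.4 nM [3H]ketanserin; 5-HT2C with 10 mg tissue and 1 nM [3H]mesulergine. 15 min at 37 °C, PEI-soaked filters. IC50 from six concentrations converted to Ki (Cheng–Prusoff).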

The target in assay [2] is T1, Adrenergic receptor alpha-1 (Rattus norvegicus, UniProt P15823+P23944+P43140).
T1 sequence (P15823 whole entry): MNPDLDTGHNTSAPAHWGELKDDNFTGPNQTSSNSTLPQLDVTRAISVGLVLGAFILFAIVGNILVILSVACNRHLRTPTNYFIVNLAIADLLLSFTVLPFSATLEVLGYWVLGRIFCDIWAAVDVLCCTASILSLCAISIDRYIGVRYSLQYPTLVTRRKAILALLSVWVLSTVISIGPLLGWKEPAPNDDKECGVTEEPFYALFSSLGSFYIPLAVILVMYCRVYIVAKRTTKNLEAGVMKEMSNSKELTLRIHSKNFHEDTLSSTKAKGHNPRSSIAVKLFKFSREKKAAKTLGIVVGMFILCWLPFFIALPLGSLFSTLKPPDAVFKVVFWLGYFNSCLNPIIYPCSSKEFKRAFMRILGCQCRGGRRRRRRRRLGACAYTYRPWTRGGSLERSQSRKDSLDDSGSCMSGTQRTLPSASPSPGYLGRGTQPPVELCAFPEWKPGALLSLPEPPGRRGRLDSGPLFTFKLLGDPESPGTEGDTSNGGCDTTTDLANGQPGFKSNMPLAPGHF
T1 sequence (P23944 whole entry): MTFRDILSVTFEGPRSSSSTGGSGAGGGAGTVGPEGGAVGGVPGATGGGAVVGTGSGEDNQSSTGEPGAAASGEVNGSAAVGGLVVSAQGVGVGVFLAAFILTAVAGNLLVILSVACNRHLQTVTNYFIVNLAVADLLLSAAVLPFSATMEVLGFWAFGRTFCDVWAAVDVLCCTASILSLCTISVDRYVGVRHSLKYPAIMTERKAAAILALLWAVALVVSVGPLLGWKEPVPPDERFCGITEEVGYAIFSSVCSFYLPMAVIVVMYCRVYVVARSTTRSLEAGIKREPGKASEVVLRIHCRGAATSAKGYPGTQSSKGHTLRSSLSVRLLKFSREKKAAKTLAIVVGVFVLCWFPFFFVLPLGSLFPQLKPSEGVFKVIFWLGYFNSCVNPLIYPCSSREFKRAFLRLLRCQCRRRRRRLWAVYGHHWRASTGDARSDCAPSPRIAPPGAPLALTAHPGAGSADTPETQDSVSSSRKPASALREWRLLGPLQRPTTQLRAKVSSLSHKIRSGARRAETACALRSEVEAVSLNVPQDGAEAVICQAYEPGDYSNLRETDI
T1 sequence (P43140 whole entry): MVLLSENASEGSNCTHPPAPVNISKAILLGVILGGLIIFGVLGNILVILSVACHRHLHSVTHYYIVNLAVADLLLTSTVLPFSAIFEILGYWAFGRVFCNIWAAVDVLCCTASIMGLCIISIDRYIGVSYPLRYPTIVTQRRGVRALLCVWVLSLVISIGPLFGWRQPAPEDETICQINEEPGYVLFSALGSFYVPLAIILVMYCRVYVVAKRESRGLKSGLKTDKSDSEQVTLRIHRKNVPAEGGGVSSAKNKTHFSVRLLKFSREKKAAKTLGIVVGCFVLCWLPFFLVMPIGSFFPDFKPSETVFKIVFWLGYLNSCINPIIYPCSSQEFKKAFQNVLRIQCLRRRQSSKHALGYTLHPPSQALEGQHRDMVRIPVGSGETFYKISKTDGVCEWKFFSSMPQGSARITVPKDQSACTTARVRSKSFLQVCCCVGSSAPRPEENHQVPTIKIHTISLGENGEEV
Briefly: Displacement of [3H]prozosine from alpha1 adrenergic receptor in rat brain cortex by liquid scintillation counting. The class given is tissue-based. The method in brief:
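Brain cortex membranes (10 mg fresh tissue) in 50 mM Tris–HCl pH 7.4 at 25 °C. [3H]prazosin at 0.4 nM final, incubated 30 min at 25 °C, GF/B filtration. Nonspecific binding with […]. Ki from IC50 via Cheng–Prusoff.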

5-hydroxytryptamine receptor 2A, sequence (P14842 whole entry): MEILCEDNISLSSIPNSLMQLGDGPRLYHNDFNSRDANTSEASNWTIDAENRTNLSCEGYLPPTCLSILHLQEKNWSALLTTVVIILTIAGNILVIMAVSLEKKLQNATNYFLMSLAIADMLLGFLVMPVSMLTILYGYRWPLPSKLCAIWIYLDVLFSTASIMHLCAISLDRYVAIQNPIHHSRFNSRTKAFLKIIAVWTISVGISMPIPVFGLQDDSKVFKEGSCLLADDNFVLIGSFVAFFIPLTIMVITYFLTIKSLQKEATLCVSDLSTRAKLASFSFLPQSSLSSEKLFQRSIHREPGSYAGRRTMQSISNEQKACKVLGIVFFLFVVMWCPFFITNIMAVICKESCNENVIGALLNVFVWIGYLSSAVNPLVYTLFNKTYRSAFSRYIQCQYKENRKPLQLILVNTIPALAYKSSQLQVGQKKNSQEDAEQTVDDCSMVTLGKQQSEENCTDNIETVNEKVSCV

The Ki is a measure of affinity in units of concentration, obtained from inhibition or displacement. As to `CCOC(=O)c1cc2cc(OCCCN3CCN(c4ccc(OC)cc4)CC3)ccc2[nH]1`, the Ki in assay [1] turned out to be 10000 nM; in assay [2] it was 514 nM.
As to `CCOC(=O)c1cc2cc(OCCCN3CCN(c4cccc(Cl)c4)CC3)ccc2[nH]1`, the Ki in assay [2] came to 32.9 nM.
Consider `CCOC(=O)c1cc2cc(OCCCN3CCN(Cc4ccc5c(c4)OCO5)CC3)ccc2[nH]1`, for which the inhibition constant Ki in assay [1] stood at 26.1 nM; in assay [2], 338 nM.

The values are drawn from ChEMBL document CHEMBL1154740, “Efficient microwave combinatorial synthesis of novel indolic arylpiperazine derivatives as serotoninergic ligands” (Eur J Med Chem, 2010).
